In data set [1] the target is Histamine H3 receptor (Homo sapiens) (UniProt Q9Y5N1). Put plainly: Displacement of [3H]alpha-methylhistamine from H3 histamine receptor at 10 uM.
The target in data set [2] is Alpha-1D adrenergic receptor (Homo sapiens) (UniProt P25100). Put plainly: Inhibition of alpha1D adrenergic receptor at 10 uM by radioligand displacement assay. Background: Loss of bound radioactivity is the signal in a displacement assay; it reports binding, not function.
The target of data set [3] is Histamine H4 receptor (Homo sapiens) (UniProt Q9H3N8). Put plainly: Displacement of [3H]Histamine from H4 histamine receptor at 10 uM.
Chain of Histamine H4 receptor (Homo sapiens) (Q9H3N8 whole entry): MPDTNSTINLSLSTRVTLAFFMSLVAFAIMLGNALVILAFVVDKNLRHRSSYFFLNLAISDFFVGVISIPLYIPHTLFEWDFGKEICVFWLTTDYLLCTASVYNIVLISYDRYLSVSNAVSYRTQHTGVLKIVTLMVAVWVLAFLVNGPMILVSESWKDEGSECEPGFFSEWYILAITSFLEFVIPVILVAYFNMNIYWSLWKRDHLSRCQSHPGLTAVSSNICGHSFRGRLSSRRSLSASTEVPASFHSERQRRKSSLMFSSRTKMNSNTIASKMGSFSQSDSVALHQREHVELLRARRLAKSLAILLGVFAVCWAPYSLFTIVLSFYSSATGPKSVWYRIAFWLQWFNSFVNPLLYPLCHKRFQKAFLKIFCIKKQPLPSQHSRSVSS
Data set [4] deals with Plasma. Put plainly: Plasma protein binding in human at 10 uM. The data set is classed as ADME, cell-free. In short, it runs like this: (§1)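 Binding measured at 10 μM in human plasma and CD-1 mouse plasma; reported as mean percent bound.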
Data set [5] addresses Muscarinic acetylcholine receptor M1 (Homo sapiens) (UniProt P11229). Put plainly: Displacement of [3H]QNB from M1 receptor at 10 uM.
The test system of data set [6] is Mus musculus. Put plainly: Antidepressant activity in BALB/cJ mouse assessed as decrease in immobility at 10 mg/kg, po administered 30 mins prior to testing measured for 6 mins by forced swim test. It is filed as functional, organism-based. Details: dose 10 mg/kg. The method in brief:
(§2)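 Male BALB/cJ mice, 8−10 weeks old, housed four per cage on a 12 h light−dark cycle. Drug in injectable water was given by oral gavage (10 mL/kg). After 30 min, each mouse was placed in a glass cylinder with 12 cm of ~23 °C water, and floating immobility was timed over a 6 min trial. Analysis was by ANOVA with Fisher's PLSD post hoc test.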

Data set [7] concerns Plasma. Put plainly: Plasma protein binding in CD1 mouse at 10 uM. It is filed as ADME, cell-free. The method in brief:
as §1

The test system of data set [8] is Mus musculus. Put plainly: Antidepressant activity in BALB/cJ mouse assessed as decrease in immobility at 3 mg/kg, po administered 30 mins prior to testing measured for 6 mins by forced swim test. On the set-up: dose 3 mg/kg. It is filed as functional, organism-based. The method in brief: as §2
Data set [9] concerns the target Vasopressin V1a receptor (Homo sapiens) (UniProt P37288). Put plainly: Displacement of radioligand from Vasopressin V1A receptor. As to conditions: concentration not given here.
Data set [10] is described as follows: Displacement of [3H]PK11195 from PBR at 10 uM.
Data set [11] in a line: Displacement of radioligand from oxytocin receptor. The note with it: concentration not given here.
Data set [12] concerns the target 5-hydroxytryptamine receptor 2A (Homo sapiens) (UniProt P28223). Put plainly: Displacement of [3H]Ketanserin from 5-HT2A at 10 uM.
Data set [13] has as its target 5-hydroxytryptamine receptor 1D (Homo sapiens) (UniProt P28221). Put plainly: Displacement of [3H][…] from 5-HT1D at 10 uM.
The test system of data set [14] is Nucleic Acid. Put plainly: Ratio of drug level in brain to plasma in CD1 mouse at 5 mg/kg, po. It is filed as ADME, organism-based. On the set-up: dose 5 mg/kg, route oral. In short, it runs like this: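 Male CD-1 mice, single 5 mg/kg oral gavage dose; brain-to-plasma ratio calculated as Cmax-brain/Cmax-plasma.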
Data set [15] has as its system Plasma. Put plainly: Half life in CD1 mouse plasma at 5 mg/kg, po. The data set is classed as ADME, organism-based. The note with it: in vivo. On the set-up: dose 5 mg/kg, route oral. In short, it runs like this: (§3)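 Male CD-1 mice given a single oral gavage dose of 5 mg/kg; plasma and brain concentrations measured over time to derive half-lives, Cmax and Tmax.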

Data set [16] has as its system Plasma. Put plainly: Cmax in CD1 mouse plasma at 5 mg/kg, po at 10 mins. The note with it: in vivo. It is filed as ADME, organism-based. On the set-up: dose 5 mg/kg, route oral. The method in brief:
(§4)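 Male CD-1 mice received a single oral gavage dose of 5 mg/kg. Drug levels were measured in brain and plasma over time; Cmax and Tmax were taken from the concentration−time profiles.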

The subject of data set [17] is Plasma. Put plainly: Tmax in CD1 mouse plasma at 5 mg/kg, po. It is filed as ADME, organism-based. Details: dose 5 mg/kg, route oral. The note with it: in vivo. The method in brief:
as §3

Data set [18] deals with Brain. Put plainly: Half life in CD1 mouse brain at 5 mg/kg, po. The data set is classed as ADME, organism-based. Details: dose 5 mg/kg, route oral. The note with it: in vivo. In short, it runs like this:
as §3

A short description of data set [19]: Cmax in CD1 mouse brain at 5 mg/kg, po at 30 mins. The data set is classed as ADME, organism-based. On the set-up: dose 5 mg/kg, route oral. In short, it runs like this:
as §4

The source made the active and inactive calls. No cut-off for these calls is given here.

Chain of Alpha-1D adrenergic receptor (Homo sapiens) (P25100 whole entry): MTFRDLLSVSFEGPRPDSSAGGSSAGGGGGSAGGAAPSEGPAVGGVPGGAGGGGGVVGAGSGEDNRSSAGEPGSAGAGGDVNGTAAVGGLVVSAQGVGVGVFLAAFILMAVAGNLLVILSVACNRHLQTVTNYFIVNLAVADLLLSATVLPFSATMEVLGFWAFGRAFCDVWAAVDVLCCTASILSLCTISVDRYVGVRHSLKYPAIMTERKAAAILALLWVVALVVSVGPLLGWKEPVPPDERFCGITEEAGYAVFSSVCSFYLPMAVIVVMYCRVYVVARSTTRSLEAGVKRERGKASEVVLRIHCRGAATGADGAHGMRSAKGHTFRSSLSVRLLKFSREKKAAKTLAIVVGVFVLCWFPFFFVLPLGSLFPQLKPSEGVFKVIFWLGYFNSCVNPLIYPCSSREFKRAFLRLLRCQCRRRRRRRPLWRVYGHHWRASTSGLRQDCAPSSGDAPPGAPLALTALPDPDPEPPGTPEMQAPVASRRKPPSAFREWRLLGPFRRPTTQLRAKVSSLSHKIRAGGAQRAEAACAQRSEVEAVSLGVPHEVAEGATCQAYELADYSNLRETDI
Chain of 5-hydroxytryptamine receptor 1D (Homo sapiens) (P28221 whole entry): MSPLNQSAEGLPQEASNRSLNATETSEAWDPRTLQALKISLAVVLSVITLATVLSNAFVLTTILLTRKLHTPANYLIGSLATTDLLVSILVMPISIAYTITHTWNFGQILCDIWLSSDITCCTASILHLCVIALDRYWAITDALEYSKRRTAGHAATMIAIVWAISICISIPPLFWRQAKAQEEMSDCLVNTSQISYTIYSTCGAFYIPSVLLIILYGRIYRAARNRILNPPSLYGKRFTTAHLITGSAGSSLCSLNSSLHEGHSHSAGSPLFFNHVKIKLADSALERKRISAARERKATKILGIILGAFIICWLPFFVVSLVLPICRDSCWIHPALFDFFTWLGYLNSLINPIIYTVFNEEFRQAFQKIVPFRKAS
Chain of Vasopressin V1a receptor (Homo sapiens) (P37288 whole entry, looked up): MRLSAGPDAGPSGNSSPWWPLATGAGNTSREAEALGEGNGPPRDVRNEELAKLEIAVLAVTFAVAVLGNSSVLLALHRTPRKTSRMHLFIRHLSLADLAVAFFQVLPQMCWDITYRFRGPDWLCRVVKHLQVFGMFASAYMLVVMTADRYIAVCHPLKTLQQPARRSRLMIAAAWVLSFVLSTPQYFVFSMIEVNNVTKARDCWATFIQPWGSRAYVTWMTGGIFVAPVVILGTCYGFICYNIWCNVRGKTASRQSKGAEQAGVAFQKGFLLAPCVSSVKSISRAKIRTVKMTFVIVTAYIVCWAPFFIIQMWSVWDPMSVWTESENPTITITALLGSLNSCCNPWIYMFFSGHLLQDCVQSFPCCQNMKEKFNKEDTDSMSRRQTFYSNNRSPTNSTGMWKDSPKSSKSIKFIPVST
Chain of 5-hydroxytryptamine receptor 2A (Homo sapiens) (P28223 whole entry): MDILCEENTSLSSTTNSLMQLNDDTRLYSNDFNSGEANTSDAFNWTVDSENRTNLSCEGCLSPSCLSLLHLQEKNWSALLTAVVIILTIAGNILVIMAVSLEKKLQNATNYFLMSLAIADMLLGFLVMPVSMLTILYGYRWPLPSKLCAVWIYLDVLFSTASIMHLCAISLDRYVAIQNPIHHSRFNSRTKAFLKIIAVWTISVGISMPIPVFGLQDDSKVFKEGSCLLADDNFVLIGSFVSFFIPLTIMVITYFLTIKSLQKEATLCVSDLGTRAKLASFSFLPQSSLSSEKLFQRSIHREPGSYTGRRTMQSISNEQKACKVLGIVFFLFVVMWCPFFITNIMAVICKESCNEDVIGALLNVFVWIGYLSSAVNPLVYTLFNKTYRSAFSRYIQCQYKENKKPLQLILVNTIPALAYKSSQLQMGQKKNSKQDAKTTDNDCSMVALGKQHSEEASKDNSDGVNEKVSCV
Chain of Histamine H3 receptor (Homo sapiens) (Q9Y5N1 whole entry): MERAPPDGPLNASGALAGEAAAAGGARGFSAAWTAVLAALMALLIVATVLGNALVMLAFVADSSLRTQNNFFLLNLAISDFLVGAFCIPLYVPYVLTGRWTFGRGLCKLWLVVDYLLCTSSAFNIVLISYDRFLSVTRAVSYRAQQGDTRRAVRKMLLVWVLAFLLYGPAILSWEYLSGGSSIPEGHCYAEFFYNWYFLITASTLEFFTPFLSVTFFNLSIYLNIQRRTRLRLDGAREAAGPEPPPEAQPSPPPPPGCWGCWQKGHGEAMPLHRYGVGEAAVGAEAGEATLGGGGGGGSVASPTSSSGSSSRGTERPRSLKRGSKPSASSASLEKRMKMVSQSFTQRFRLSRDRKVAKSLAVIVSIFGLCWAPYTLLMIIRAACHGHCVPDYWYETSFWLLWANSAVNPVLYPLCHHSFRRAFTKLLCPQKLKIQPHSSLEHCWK
Chain of Muscarinic acetylcholine receptor M1 (Homo sapiens) (P11229 whole entry): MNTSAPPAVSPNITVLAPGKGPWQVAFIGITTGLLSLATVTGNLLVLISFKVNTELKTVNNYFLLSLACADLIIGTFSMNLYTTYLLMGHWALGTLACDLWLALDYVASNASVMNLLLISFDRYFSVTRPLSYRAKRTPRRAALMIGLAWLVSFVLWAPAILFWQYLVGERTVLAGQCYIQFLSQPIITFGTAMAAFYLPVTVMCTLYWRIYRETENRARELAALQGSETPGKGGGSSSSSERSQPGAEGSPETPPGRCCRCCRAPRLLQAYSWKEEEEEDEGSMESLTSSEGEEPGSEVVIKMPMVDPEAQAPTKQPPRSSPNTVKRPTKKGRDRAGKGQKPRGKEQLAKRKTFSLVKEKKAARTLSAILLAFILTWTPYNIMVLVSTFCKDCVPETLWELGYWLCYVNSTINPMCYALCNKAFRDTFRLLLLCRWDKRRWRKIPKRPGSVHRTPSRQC

For `CNC(=O)OCC[C@H]1C[C@@H]1c1cncc(OC[C@@H]2CCN2)c1`, the inhibition is 5.7% in [1], -2.7% in data set [2], -8% in data set [3] and 12.9% in data set [5]. Moreover, the PPB was 8.4% in data set [4] and 23.8% in data set [7]. In addition, the outcome in data set [6] was Active.
Take `OCC[C@H]1C[C@@H]1c1cncc(OC[C@@H]2CCN2)c1`: in [8], the result was Active. In addition, the inhibition in [9] was 29.1%; in data set [10], 4.7%; in data set [11], 9.4%; in data set [12] it was 34.2%; in data set [13], 5.6%.
For `COCC[C@H]1C[C@@H]1c1cncc(OC[C@@H]2CCN2)c1`, the BPR in [14] stood at 0.37. In addition, the result in data set [8] was Active. Also, the inhibition was 30.5% in data set [9]; -5.9% in [10]; 3.4% in data set [2]; -1.4% in data set [11]; 43.7% in [12]; 1.2% in [13]. Moreover, the values for the t1/2 in data set [15] and in data set [18] were 144 min and 150 min, respectively. Also, the Cmax in data set [16] was 359 ng/mL; in [19], 133 ng/mL. Moreover, the Tmax in data set [17] amounted to 10 min.

As a reminder, the inhibition is the relative decrease from the control value, in per cent. For orientation: Cmax means the maximum level reached in the sampled fluid or tissue. In general, Tmax refers to the time at which the peak concentration occurs.

Values taken from ChEMBL document CHEMBL2021777 (J Med Chem, 2012).
